Nine molecules from ChEMBL document CHEMBL1121721 (J Med Chem, 1981) can be followed below.

The species entered for assay [1] is Mus musculus. The experiment in a line: Relative potency of compound verses morphine for analgesic activity in mice. The class given is functional.
Assay [2] addresses Delta-type opioid receptor (Mus musculus, UniProt P32300). The experiment in a line: Inhibitory potency against delta Opioid receptor delta 1 in longitudinal muscle preparation of mouse vas deferens.
In the next assay the target is Mu-type opioid receptor (Cavia porcellus, UniProt P97266). The experiment in a line: Inhibitory potency against Opioid receptor mu 1 in longitudinal muscle preparation of guinea pig ileum. The class given is tissue-based. The method, boiled down: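 Guinea pig ileum was electrically stimulated to contract, and inhibition was measured at six concentrations per compound, with six to eight assays each. Methionine-enkephalin served as the internal standard in every assay. IC50 was obtained by regression analysis.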

Assay [3] in a line: Ratio of IC50 evaluated in GPI to MVD. The class given is functional. The method in brief: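 IC50 values were determined on electrically stimulated guinea pig ileum and on mouse vas deferens. Each used six concentrations with six to eight assays each, methionine-enkephalin as internal standard, and regression analysis. The ratio is GPI IC50 over MVD IC50.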
For assay [4], the system named is Mus musculus. Nature of the assay: Analgesic activity of compound (1.46+diprenorphine) in mice after icv administration. The assay is classed as functional. The method, boiled down:
(§1)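 Swiss mice (20–22 g) got naloxone 1 mg/kg sc or diprenorphine 0.5 mg/kg sc 15 min before icv compound, given in saline in a constant 5 μL. Hind-paw lick latency on a 65 ± 1 °C hot plate was read 15 min after icv injection. Mice with control latency over 9 s were excluded. Values are mean ± SEM, with n.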

Assay [5] concerns Mus musculus. Nature of the assay: Analgesic activity of compound (1.46+naloxone) in mice after icv administration. The assay is classed as functional. The method, boiled down:
as §1

For assay [6], the system named is Mus musculus. The experiment in a line: Analgesic activity of compound (1.46 nM) in mice after icv administration. The assay is classed as functional. The method in brief: (§2)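 Swiss mice (20–22 g) got icv injections of compound freshly dissolved in saline, in a constant 5 μL. Hind-paw lick latency on a 65 ± 1 °C hot plate was read 15 min after injection. Animals with control latency above 9 s were rejected. Values are mean ± SEM, with n per group.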

Assay [7] deals with Mus musculus. Nature of the assay: Analgesic activity of compound (1.98 nM) in mice after icv administration. The assay is classed as functional. The method in brief:
as §2

The test system of assay [8] is Mus musculus. Nature of the assay: Analgesic activity of compound (2.66 nM) in mice after icv administration. The class given is functional. The method in brief:
as §2

Assay [9] has as its system Mus musculus. Nature of the assay: Analgesic activity of compound (1.45 nM) in mice after icv administration. The assay is classed as functional. The method in brief:
as §2

The test system of assay [10] is Mus musculus. Nature of the assay: Analgesic activity of compound (1.48 nM) in mice after icv administration. The class given is functional. The method in brief:
as §2

Mu-type opioid receptor, sequence (P97266 whole entry): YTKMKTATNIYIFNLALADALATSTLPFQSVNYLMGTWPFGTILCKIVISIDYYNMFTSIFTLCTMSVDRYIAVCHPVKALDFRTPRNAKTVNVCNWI
Delta-type opioid receptor, sequence (P32300 whole entry): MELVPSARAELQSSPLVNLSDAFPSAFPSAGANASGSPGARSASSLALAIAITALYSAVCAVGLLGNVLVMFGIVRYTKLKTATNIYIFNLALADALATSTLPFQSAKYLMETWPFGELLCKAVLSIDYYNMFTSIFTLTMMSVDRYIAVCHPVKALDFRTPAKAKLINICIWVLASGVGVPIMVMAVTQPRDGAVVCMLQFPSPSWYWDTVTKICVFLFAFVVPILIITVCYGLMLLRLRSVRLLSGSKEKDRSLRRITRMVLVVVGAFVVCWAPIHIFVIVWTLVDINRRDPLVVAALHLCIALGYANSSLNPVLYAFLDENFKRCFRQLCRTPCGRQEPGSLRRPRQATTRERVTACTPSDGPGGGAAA

A word on the IC50: it is the concentration that inhibits the measured activity by half. Read a low IC50 as greater potency in that assay. Consider H-YMGFP-NH2, for which, in the assay listed under Mus musculus [1], the Relative potency stood at 25. In addition, the IC50 was 0.0231 µM in assay [2] and 0.0219 µM at Mu-type opioid receptor. In addition, in assay [3], the Ratio stood at 0.95.
Regarding `CC(C)C[C@@H](NC(=O)[C@H](Cc1ccccc1)NC(=O)CNC(=O)[C@@H](C)NC(=O)[C@@H](N)Cc1ccc(O)cc1)C(=O)O` [DADLE], the IC50 against Mu-type opioid receptor was determined as 0.0478 µM.
Turning to `CC(C)C[C@H](NC(=O)[C@H](Cc1ccccc1)NC(=O)CNC(=O)[C@H](CO)NC(=O)[C@@H](N)Cc1ccc(O)cc1)C(=O)N[C@H](C(=O)O)[C@@H](C)O`, the results for the “Hind-paw lick latency time” value in the assay on Mus musculus [4], in the assay on Mus musculus [5] and with Mus musculus [6] were 6.6 s, 10.5 s and 32.6 s, respectively. The IC50 on Mu-type opioid receptor was determined as 0.36 µM.
Take `CC(C)CC(C)NC(=O)CNC(=O)[C@H](C)NC(=O)[C@@H](N)Cc1ccc(O)cc1` (stereo not given in full): the “Hind-paw lick latency time” value with Mus musculus [7] was 25 s. The molecule further had a Relative potency in the assay listed under Mus musculus [1] of 1. Also, the IC50 came to 1.22 µM in assay [2] and 0.182 µM against Mu-type opioid receptor. The Ratio in assay [3] came to 0.15.
Take `C[C@H](NC(=O)[C@@H](N)Cc1ccc(O)cc1)C(=O)NCC(=O)N(C)[C@@H](Cc1ccccc1)C(=O)N[C@@H](CC[S+](C)[O-])C(=O)O` (stereo not given in full): in the assay listed under Mus musculus [1], the Relative potency is recorded as greater than 100. The IC50 in assay [2] worked out at 0.0157 µM; against Mu-type opioid receptor it was 0.0072 µM. In addition, the Ratio in assay [3] worked out at 0.46.
On to `CN1CC[C@]23c4c5ccc(O)c4O[C@H]2[C@@H](O)C=C[C@H]3[C@H]1C5` [MORPHINE], for which, in the assay with Mus musculus [8], the “Hind-paw lick latency time” value came out at 25.2 s.
On to H-YAGFMT-OH, for which the “Hind-paw lick latency time” value in the assay with Mus musculus [9] is on record as 29.3 s. The same molecule returned a Relative potency in the assay listed under Mus musculus [1] of 2. Besides, the IC50 in [2] was found to be 0.00109 µM; against Mu-type opioid receptor it was 0.24 µM. In addition, in assay [3], the Ratio came to 220.
For the molecule H-YGGFMT-OH, in the assay with Mus musculus [10], the “Hind-paw lick latency time” value is listed as 6.5 s. The same molecule showed a Relative potency in the assay listed under Mus musculus [1] greater than 0.1. In addition, the results for the IC50 (in assay [2]; at Mu-type opioid receptor) were 0.0061 µM and 0.38 µM, respectively. The Ratio in assay [3] was found to be 62.
`CSCC[C@H](NC(=O)[C@H](Cc1ccccc1)NC(=O)CNC(=O)CNC(=O)[C@@H](N)Cc1ccc(O)cc1)C(=O)O` had a concentration for half-maximal inhibition (IC50) at Mu-type opioid receptor of 0.2 µM.
